In ChEMBL document CHEMBL2417469, “Synthesis of novel analogs of 2-pyrazoline obtained from [(7-chloroquinolin-4-yl)amino]chalcones and hydrazine as potential antitumor and antimalarial agents” (Eur J Med Chem, 2013):
Values after ≈ are worked out from the molar mass of the structure shown.

How the values were obtained:
[1] = test system: SNB-19; experiment: Cytotoxicity against human SNB19 cells after 48 hrs by SRB assay; format: functional; settings: SNB-19, 48 h
Method in brief: (§1)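 NCI 60-cell screen. Cells grew 24 h (37 °C, 5% CO2) before compound was added. Compounds were in DMSO and diluted in medium with gentamicin, then tested at five levels (100, 10, 1.0, 0.1, 0.01 µM) with 48 h continuous exposure. Adherent cells were fixed with TCA (10% final) and stained with 0.4% SRB, absorbance read at 515 nm. A time-zero plate was included. LC50 is the concentration giving 50% loss of protein relative to time zero.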

[2] = test system: SW-620; experiment: Cytotoxicity against human SW620 cells after 48 hrs by SRB assay; format: functional; settings: SW-620, 48 h; method in brief: as §1
[3] = Cytotoxicity against human EKVX cells after 48 hrs by SRB assay; format: functional
Method in brief: (§2)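 NCI 60-cell-line screen. Cells preincubated 24 h at 37 °C, 5% CO2; time-zero plates TCA-fixed. Compounds dissolved in DMSO and tested at five concentrations (100, 10, 1.0, 0.1, 0.01 µM) for 48 h continuous exposure. Adherent cells fixed with cold TCA (10% final), then SRB stained; absorbance at 515 nm. GI50, TGI and LC50 calculated from growth relative to time-zero and untreated controls.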

[4] = Toxicity in RBC (unknown origin) assessed as hemolysis after 48 hrs at 20 to 80 ug/ml by spectrophotometry; format: cell-based, Erythrocyte; settings: red blood cells (RBC); read-out: Activity
Method in brief: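 Red blood cells at 5% hematocrit in RPMI 1640 exposed to 20, 40 and 80 µg/mL for 48 h at 37 °C; free hemoglobin read spectrophotometrically at 542 nm.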

[5] = test system: OVCAR-4; experiment: Cytotoxicity against human OVCAR4 cells after 48 hrs by SRB assay; format: functional; settings: OVCAR-4, 48 h; method in brief: as §2
[6] = test system: NCI-H322M; experiment: Cytotoxicity against human NCI-H322M cells after 48 hrs by SRB assay; format: functional; method in brief: as §2
[7] = test system: SK-OV-3; experiment: Cytotoxicity against human SKOV3 cells after 48 hrs by SRB assay; format: functional; settings: SK-OV-3, 48 h; method in brief: as §2
[8] = test system: SK-MEL-28; experiment: Cytotoxicity against human SK-MEL-28 cells after 48 hrs by SRB assay; format: functional; settings: SK-MEL-28, 48 h; for CC50: read-out: LC50 (the source's name); method in brief: as §2
[9] = test system: KM12; experiment: Cytotoxicity against human KM12 cells after 48 hrs by SRB assay; format: functional; settings: KM12, 48 h; method in brief: as §2
[10] = test system: U-251; experiment: Cytotoxicity against human U251 cells after 48 hrs by SRB assay; format: functional; settings: U-251, 48 h; for CC50: read-out: LC50 (the source's name); method in brief: as §1
[11] = test system: UO-31; experiment: Cytotoxicity against human UO31 cells after 48 hrs by SRB assay; format: functional; settings: UO-31, 48 h; method in brief: as §1
[12] = test system: OVCAR-5; experiment: Cytotoxicity against human OVCAR5 cells after 48 hrs by SRB assay; format: functional; settings: OVCAR-5, 48 h; method in brief: as §2
[13] = test system: 786-0; experiment: Cytotoxicity against human 786-0 cells after 48 hrs by SRB assay; format: functional; settings: 786-0, 48 h; method in brief: as §2
[14] = test system: Malme-3M; experiment: Cytotoxicity against human MALME-3M cells after 48 hrs by SRB assay; format: functional; method in brief: as §2
[15] = test system: OVCAR-8; experiment: Cytotoxicity against human OVCAR8 cells after 48 hrs by SRB assay; format: functional; settings: OVCAR-8, 48 h; method in brief: as §2
[16] = test system: HL-60(TB); experiment: Cytotoxicity against human HL-60(TB) cells after 48 hrs by SRB assay; format: functional; settings: HL-60, 48 h; method in brief: as §2
[17] = test system: OVCAR-3; experiment: Cytotoxicity against human OVCAR3 cells after 48 hrs by SRB assay; format: functional; settings: OVCAR-3, 48 h; method in brief: as §2
[18] = test system: COLO 205; experiment: Cytotoxicity against human COLO205 cells after 48 hrs by SRB assay; format: functional; settings: COLO 205, 48 h; method in brief: as §2
[19] = test system: M14; experiment: Cytotoxicity against human M14 cells after 48 hrs by SRB assay; format: functional; settings: M14, 48 h; for CC50: read-out: LC50 (the source's name); method in brief: as §2
[20] = test system: SK-MEL-5; experiment: Cytotoxicity against human SK-MEL-5 cells after 48 hrs by SRB assay; format: functional; settings: SK-MEL-5, 48 h; method in brief: as §2
[21] = test system: RXF 393; experiment: Cytotoxicity against human RXF393 cells after 48 hrs by SRB assay; format: functional; settings: RXF 393, 48 h; method in brief: as §2
[22] = test system: MCF7; experiment: Cytotoxicity against human MCF7 cells after 48 hrs by SRB assay; format: functional; settings: MCF7, 48 h; for CC50: read-out: LC50 (the source's name); method in brief: as §2
[23] = test system: NCI-H460; experiment: Cytotoxicity against human NCI-H460 cells after 48 hrs by SRB assay; format: functional; settings: NCI-H460, 48 h; method in brief: as §2
[24] = test system: A498; experiment: Cytotoxicity against human A498 cells after 48 hrs by SRB assay; format: functional; settings: A498, 48 h; for CC50: read-out: LC50 (the source's name); method in brief: as §2
[25] = test system: DU-145; experiment: Cytotoxicity against human DU145 cells after 48 hrs by SRB assay; format: functional; settings: DU-145, 48 h; method in brief: as §2
[26] = test system: A549; experiment: Cytotoxicity against human A549/ATCC cells after 48 hrs by SRB assay; format: functional; settings: A549, 48 h; for CC50: read-out: LC50 (the source's name); method in brief: as §2
[27] = test system: Plasmodium falciparum; experiment: Antimalarial activity against Plasmodium falciparum NF54 infected in human serum after 48 hrs by fluorometric method; format: functional, organism-based
Method in brief: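 Asynchronous P. falciparum NF54 cultures at 1.5–2% parasitemia, 5% hematocrit in RPMI with 10% human serum; equal volumes of parasite suspension and compound dilutions (from 100 µg/mL stock) incubated 48 h, 37 °C, 90% N2/5% CO2/5% O2. DNA extracted with proteinase K lysis, stained with ethidium bromide; fluorescence-based viability vs compound-free control. IC50 by Probit; triplicate.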

[28] = test system: K562; experiment: Cytotoxicity against human K562 cells after 48 hrs by SRB assay; format: functional; settings: K562, 48 h; method in brief: as §2

## CC(=O)N1N=C(c2ccc(Nc3ccnc4cc(Cl)ccc34)cc2)CC1c1ccc(Cl)cc1 (configuration not stated)
[1]
  GI50: > 100 µM
  LC50: > 100 µM
[2]
  GI50: 100 µM
  LC50: > 100 µM
[3]
  LC50: > 100 µM
[4]
  hemolysis at 48 h: 3.4%
[5]
  GI50: 6.92 µM
  LC50: > 100 µM
[6]
  GI50: > 100 µM
  LC50 (50% lethal concentration): > 100 µM
[7]
  GI50: > 100 µM
  LC50 (concentration killing 50% of cells): > 100 µM
[8]
  GI50: 4.88 µM
  CC50: > 100 µM
[9]
  GI50: 6.59 µM
  LC50 (concentration killing 50% of cells): > 100 µM
[10]
  GI50: > 100 µM
  CC50: > 100 µM
[11]
  GI50: 3.87 µM
  LC50: > 100 µM
[12]
  GI50: > 100 µM
  LC50: > 100 µM
[13]
  GI50: > 100 µM
  LC50: > 100 µM
[14]
  LC50: > 100 µM
[15]
  GI50: > 100 µM
  LC50 (50% net cell kill): > 100 µM
[16]
  GI50: 3.56 µM
[16]; read-out: LC50 (the source's name)
  CC50: > 100 µM
[17]
  GI50: 7.19 µM
  LC50: > 100 µM
[18]
  GI50: 5.93 µM
  LC50: > 100 µM
[19]
  GI50: 5.24 µM
  CC50: > 100 µM
[20]
  GI50: 2.2 µM
  LC50 (concentration killing 50% of cells present at time zero): > 100 µM
[21]
  GI50: 5.07 µM
  LC50 (concentration killing 50% of cells): > 100 µM
[22]
  GI50: 4.04 µM
  CC50: > 100 µM
[23]
  GI50: > 100 µM
  LC50: > 100 µM
[24]
  GI50: > 100 µM
  CC50: > 100 µM
[25]
  GI50: > 100 µM
  LC50 (concentration killing 50% of cells): > 100 µM
[26]
  GI50: 8.81 µM
  CC50: > 100 µM
[27]
  IC50: 54.6 µg/mL (≈ 115 µM)

## COc1cccc2c1C(=O)c1c(O)c3c(c(O)c1C2=O)C[C@@](O)(C(=O)CO)C[C@@H]3O[C@H]1C[C@H](N)[C@H](O)[C@H](C)O1 [DOXORUBICIN]
[1]
  GI50: 0.04 µM
[2]
  GI50: 0.09 µM
[3]
  GI50: 0.41 µM
[5]
  GI50: 0.37 µM
[6]
  GI50: 0.54 µM
[7]
  GI50: 0.22 µM
[8]
  GI50: 0.21 µM
  CC50: 15.9 µM
[9]
  GI50: 0.27 µM
[10]
  GI50: 0.04 µM
  CC50: 30.6 µM
[11]
  GI50: 0.49 µM
[12]
  GI50: 0.41 µM
[13]
  GI50: 0.13 µM
[14]
  GI50: 0.12 µM
[15]
  GI50: 0.1 µM
[16]
  GI50: 0.12 µM
[17]
  GI50: 0.39 µM
[18]
  GI50: 0.18 µM
[19]
  GI50: 0.18 µM
  CC50: 4.05 µM
[20]
  GI50: 0.08 µM
[28]
  GI50: 0.19 µM
[21]
  GI50: 0.1 µM
[22]
  GI50: 0.03 µM
  CC50: 51.3 µM
[23]
  GI50: 0.02 µM
[24]
  GI50: 0.1 µM
  CC50: 1.9 µM
[25]
  GI50: 0.11 µM
[26]
  GI50: 0.06 µM
  CC50: 100 µM
